Legend:
[1] = Antiinflammatory activity in human neutrophils assessed as inhibition of fMLP/CB-induced elastase release at 10 uM incubated for 5 mins prior to fMLP/CB challenge; type: functional; conditions: Neutrophil
Procedure, shortened: (§1)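 Donor neutrophils (healthy adults, 20−30 y), purified by dextran sedimentation, Ficoll Hypaque and hypotonic lysis, kept in Ca2+-free HBSS pH 7.4 at 4 °C. Cells at 6 × 10^5/mL with MeO-Suc-Ala-Ala-Pro-Val-p-nitroanilide 100 μM as elastase substrate, equilibrated 37 °C 2 min before compound addition. Mean ± SEM, n = 3 or 4.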

[2] = Antiinflammatory activity in human neutrophils assessed as inhibition of fMLP/CB-induced superoxide anion generation incubated for 5 mins prior to fMLP/CB challenge; type: functional, cell-based; conditions: Neutrophil
Procedure, shortened: (§2)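 Neutrophils from healthy adult donors (20−30 y), enriched by dextran sedimentation, Ficoll Hypaque centrifugation and hypotonic lysis, held in Ca2+-free HBSS pH 7.4 at 4 °C. Cells (6 × 10^5/mL) with ferricytochrome c 0.5 mg/mL and Ca2+ 1 mM, 37 °C 2 min, DMSO control. CB 1 μg/mL 3 min, then fMLP 100 nM 10 min. O2•− read as SOD-inhibitable cytochrome c reduction. Mean ± SEM, n = 3 or 4.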

[3] = Antiinflammatory activity in human neutrophils assessed as inhibition of fMLP/CB-induced elastase release incubated for 5 mins prior to fMLP/CB challenge; type: functional, cell-based; conditions: Neutrophil; procedure, shortened: as §1
[4] = Antiinflammatory activity in human neutrophils assessed as inhibition of fMLP/CB-induced superoxide anion generation at 10 uM incubated for 5 mins prior to fMLP/CB challenge; type: functional; conditions: Neutrophil; procedure, shortened: as §2
K562 = test: Cytotoxicity against human K562 cells after 6 hrs by Alamar Blue assay; type: functional; conditions: K562, 6 h, read-out: ED50 (the source's name)
MOLT-4 = test: Cytotoxicity against human MOLT4 cells after 6 hrs by Alamar Blue assay; type: functional; conditions: MOLT-4, 6 h, read-out: ED50 (the source's name)
T47D = test: Cytotoxicity against human T47D cells after 3 hrs by Alamar Blue assay; type: functional; conditions: read-out: ED50 (the source's name)

| Structure (SMILES) | inhibition at 10 µM [1] [%] | IC50 [2] [µM] | IC50 [3] [µM] | inhibition at 10 µM [4] [%] | EC50 (K562) [µM] | EC50 (MOLT-4) [µM] | EC50 (T47D) [µM] |
| --- | --- | --- | --- | --- | --- | --- | --- |
| CC(=O)O[C@H]1[C@H](C(C)C)[C@@H]2[C@@H]([C@H]3C[C@](C)(O)[C@@H](OC(C)=O)CC[C@@](C)(OC(C)=O)[C@@H]2O3)[C@](O)(CCl)[C@H]1OC(C)=O | 6.42 | > 10 | > 10 | 9.36 |  |  |  |
| C=C1[C@H]2[C@@H]([C@H](C(C)C)[C@H](OC(C)=O)[C@@H]1O)[C@H]1O[C@@H]2C[C@](C)(O)[C@@H](OC(C)=O)CC[C@@]1(C)OC(=O)CCC | 6.47 | > 10 | > 10 | 10.5 |  |  |  |
| O=c1[nH]cc(F)c(=O)[nH]1 [FLUOROURACIL] |  |  |  |  | 16.2 | 15.1 | 50.2 |
| CC(=O)O[C@H]1C[C@H](C(C)C)[C@@H]2[C@@H]([C@H]3C[C@](C)(O)[C@@H](O)CC[C@@](C)(OC(C)=O)[C@@H]2O3)[C@]1(O)CCl | 9.18 | > 10 | > 10 | 3.37 |  |  |  |
| C=C1C[C@H]2O[C@H]([C@H]3[C@@H]2C(=C)[C@@H](O)C[C@@H]3C(C)C)[C@](C)(OC(C)=O)CC[C@@H]1O | 0.62 | > 10 | > 10 | 3.2 |  |  |  |
| C=C1[C@H]2[C@@H]([C@@H](C(C)C)[C@H](O)[C@@H]1OC(C)=O)[C@H]1O[C@@H]2C[C@](C)(O)[C@@H](OC(C)=O)CC[C@@]1(C)OC(=O)CCC | 16.8 | > 10 | > 10 | 2.92 |  |  |  |
| CC(=O)O[C@H]1C[C@H](C(C)C)[C@@H]2[C@@H]([C@H]3C[C@](C)(O)[C@@H](OC(C)=O)CC[C@@](C)(OC(C)=O)[C@@H]2O3)[C@]1(O)CCl | -1.19 | > 10 | > 10 | 8.92 |  |  |  |
| C=C1[C@H]2[C@H]([C@H]3O[C@@H]2C[C@](C)(O)[C@@H](OC(C)=O)CC[C@@]3(C)OC(C)=O)[C@H](C(C)C)C[C@@H]1O | 7.33 | > 10 | > 10 | 14.7 |  |  |  |
| C=C1[C@H]2[C@@H]([C@@H](C(C)C)C[C@@H]1O)[C@H]1O[C@@H]2C[C@](C)(O)[C@@H](OC(=O)Cc2ccccc2)CC[C@@]1(C)OC(=O)CCC | 89.2 | 3.13 | 2.92 | 81.6 | 7.97 | 4.35 | 8.58 |
| C=C1[C@H]2[C@@H]([C@@H](C(C)C)C[C@@H]1O)[C@H]1O[C@@H]2C[C@](C)(O)[C@@H](O)CC[C@@]1(C)OC(C)=O | 11.6 | > 10 | > 10 | 7.14 |  |  |  |
| C=C1[C@H]2[C@@H]([C@@H](C(C)C)[C@H](OC(C)=O)[C@@H]1O)[C@H]1O[C@@H]2C[C@](C)(O)[C@@H](O)CC[C@@]1(C)OC(=O)CCC | 7.35 | > 10 | > 10 | 1.17 |  |  |  |
| CC(=O)O[C@H]1[C@H](C(C)C)[C@@H]2[C@@H]([C@H]3C[C@](C)(O)[C@H](O)CC[C@@](C)(OC(C)=O)[C@@H]2O3)[C@](O)(CCl)[C@H]1OC(C)=O | 7.3 | > 10 | > 10 | 5.02 |  |  |  |

Reference: ChEMBL document CHEMBL2424517, “Eunicellin-based diterpenoids from the Formosan soft coral Klyxum molle with inhibitory activity on superoxide generation and elastase release by neutrophils” (J Nat Prod, 2013)
